Test results reported in PMC12062462 (Nature Communications, 2025).

Tests used:
RIPK3-mediated apoptosis = conditions: cited from earlier work
[1] = system: L929 cells (TNF-α-induced necroptosis); assay: Necroptosis induction and inhibition assay in L929; assay type: cell-based, mouse; conditions: Mus musculus, L929, read-out: EC50^L929 against TNF-α-induced necroptosis, mouse TNF-α (20 ng/mL) and zVAD (10 μM), CCK-8
[2] = system: HT29 cells (TNF-α-induced necroptosis); assay: Necroptosis induction and inhibition assay in HT29; assay type: cell-based, human; conditions: Homo sapiens, HT-29, read-out: EC50^HT29 against TNF-α-induced necroptosis, zVAD (20 μM), human TNF-α (40 ng/mL), Smac mimetic SM-164 (100 nM), CCK-8
[3] = system: L929 RIPK3-/- + RIPK3 K51A cells; assay: Cell viability assay with or without zVAD, L929 RIPK3-/- + RIPK3 K51A; assay type: cell-based, mouse; conditions: 1.6 μM, without zVAD
Method in brief: (§1)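 L929 cells were grown in MEM with 10% FBS. RIPK3 was knocked out by CRISPR/Cas9 (sgRNA against mouse RIPK3), and knockout was confirmed by sequencing and immunoblot. Knockout lines with or without re-expressed RIPK3 K51A or K51A/R69H were seeded at 10,000–20,000 cells/well and left to attach for 24 h. Cells were exposed to test compound alone or with zVAD for 18–20 h. Viability was read by CCK-8 (1–2 h, 37 °C, A450). Three experiments in triplicate; CC50 by nonlinear regression.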

[4] = system: L929 RIPK3-/- + RIPK3 K51A/R69H cells; assay: Cell viability assay with or without zVAD, L929 RIPK3-/- + RIPK3 K51A/R69H; assay type: cell-based, mouse
Method in brief: as §1

[5] = system: caspase 3 activity in L929 cell lysates; assay: Caspase 3 activity in L929 cell lysates; assay type: cell-based, mouse
Method in brief: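 L929 cells were cultured 12 h in 12-well plates, then exposed to test compound or DMSO for 0, 1, 2, 3 or 4 h. Protein was measured by BCA. Lysate was incubated with Ac-DEVD-pNA overnight at 37 °C and read at A405 minus blank. Three experiments, each in triplicate.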

[6] = system: caspase 3 and caspase 8 cleavage in L929 cells; assay: Western blot of caspase 3 and caspase 8 cleavage in L929 cells; assay type: cell-based, mouse; conditions: L929, 3 hours
Method in brief: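 L929 cells in 12-well plates at about 80% confluency were exposed for 3 h to test compound, DMSO or medium, each with 10 µM zVAD. Cells were lysed at room temperature in a Triton X-100/Tris-based 1× SDS sample buffer and boiled 10 min. Proteins were run on 15% SDS-PAGE and blotted to PVDF. Membranes were blocked in 5% milk and probed for caspase 3 and caspase 8 cleavage overnight at 4 °C. Three independent experiments.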

RIPK3-RIPK1 interaction = RIPK3-RIPK1 interaction (Mus musculus, UniProt Q9QZL0); assay: RIPK1 immunoprecipitation; assay type: cell-based; conditions: L929, 10 µM, 5 hours
Method in brief: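 Lysates were cleared at 17,000 g for 15 min at 4 °C, and an input sample was kept. Lysate was incubated with anti-RIPK1 antibody on protein A/G magnetic beads for 2 h at 4 °C. Co-precipitated RIPK3 was detected by Western blot. Normalized quantification came from three independent experiments.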

mRIPK3^KD R69H = mRIPK3^KD R69H (Mus musculus, UniProt Q9QZL0, C111A/R69H); assay: Size-exclusion chromatography; conditions: protein 10 mg/mL, compound 1 mM
Method in brief: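 Mouse RIPK3 kinase domain 1-313 (C111A/R69H, C-terminal 10×His) was expressed in Sf-9 cells by baculovirus, with 10 µM test compound or DMSO added to the lysate. Ni-NTA eluate was concentrated to 10 mg/mL, incubated with 1 mM compound and centrifuged at 17,000 g for 15 min. It was then run on Superdex 200 Increase 10/300 in 25 mM Tris pH 8.0, 150 mM NaCl, 5 mM DTT plus 10 µM compound. Three independent runs.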

panel of 291 kinases = conditions: 1 µM, overlapping panel of 272 kinases; ref 30 (Mandal et al., 2014); cited from earlier work

Sequence of RIPK3-RIPK1 interaction (Q9QZL0 whole entry): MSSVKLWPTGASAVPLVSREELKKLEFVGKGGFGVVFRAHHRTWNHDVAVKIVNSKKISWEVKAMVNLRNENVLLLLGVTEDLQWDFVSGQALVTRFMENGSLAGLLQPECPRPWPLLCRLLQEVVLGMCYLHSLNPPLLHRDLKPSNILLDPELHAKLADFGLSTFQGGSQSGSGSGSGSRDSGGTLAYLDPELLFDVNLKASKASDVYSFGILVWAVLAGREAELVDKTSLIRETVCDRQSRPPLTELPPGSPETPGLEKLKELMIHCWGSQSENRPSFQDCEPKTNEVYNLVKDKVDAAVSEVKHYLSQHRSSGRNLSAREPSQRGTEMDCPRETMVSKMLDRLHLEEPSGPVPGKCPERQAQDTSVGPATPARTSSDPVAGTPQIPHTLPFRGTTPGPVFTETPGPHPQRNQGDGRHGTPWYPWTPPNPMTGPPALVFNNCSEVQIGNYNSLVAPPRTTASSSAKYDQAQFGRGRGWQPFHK
Sequence of mRIPK3^KD R69H (Q9QZL0 1-313 R69H/C111A): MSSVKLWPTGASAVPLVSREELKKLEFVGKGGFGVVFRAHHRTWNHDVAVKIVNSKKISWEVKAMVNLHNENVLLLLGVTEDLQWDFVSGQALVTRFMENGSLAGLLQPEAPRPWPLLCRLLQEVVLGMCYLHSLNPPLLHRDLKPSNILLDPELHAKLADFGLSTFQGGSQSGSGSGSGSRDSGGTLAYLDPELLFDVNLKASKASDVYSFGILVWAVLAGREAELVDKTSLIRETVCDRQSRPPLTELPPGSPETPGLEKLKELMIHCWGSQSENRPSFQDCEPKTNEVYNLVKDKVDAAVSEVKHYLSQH

Row | Compound | concentration triggering RIPK3-mediated apoptosis relative to EC50 (RIPK3-mediated apoptosis) | EC50 [1] [µM] | EC50 [2] [µM] | viability of cells expressing the ATPase-inactive RIPK3 K51A mutant [3] | apoptosis in cells expressing RIPK3 K51A and R69H double mutation [4] | concentration at which caspase 3 is activated [5] [µM] | activation of the apoptotic pathway: cleavage of caspase 8 and caspase 3 (Western blot) [6] | interaction between RIPK3 and RIPK1 (co-immunoprecipitation) (RIPK3-RIPK1 interaction) | elution position of mRIPK3^KD R69H in complex with inhibitor (mRIPK3^KD R69H) | number of kinases inhibited by >65% (panel of 291 kinases) [kinases]
1 | GSK'840 | approximately twice their EC50 values | – | – | – | – | – | – | – | – | –
2 | CC(C)S(=O)(=O)c1ccc2nccc(Nc3ccc4scnc4c3)c2c1 [GSK'872, reference compound] | – | 3.6 | 7.9 | significantly reduces the viability | does not cause such apoptosis | 5 | cleavage of caspase 8 and caspase 3 | enhances the interaction between RIPK3 and RIPK1 | aligns with a monomer | 13
